Assay results of several laboratories.
Each line is one published result; the experiments were not run side by side.
CDK17: Cyclin-dependent kinase 17 (CDK17, Homo sapiens, UniProt Q00537)
CDK17 with cyclin Y: Cyclin-dependent kinase 17, with cyclin Y (CDK17, Homo sapiens, UniProt Q00537)

CN(CCCC(F)(F)F)c1nccc(-c2cnn3ncccc23)n1 — remaining binding (CDK17; binding; 1 µM): 90%
CC(C)CC(=O)N1CCc2nc(-c3ccc(Br)cc3)nc(N(C)Cc3ccccc3)c2C1 — remaining binding (CDK17; cell-free assay; competition with immobilised ligand; 0.1 µM): 100%
O=C(Nc1cnn(-c2csc(C(=O)NC3COC3)c2)c1)Nc1ccccc1Cl — remaining activity (CDK17 with cyclin Y; enzyme activity; inhibitor; 5 µM): 106%
c1ccc(CNc2nc(N3CCOc4ccccc43)nc3c2CCCC3)cc1 — inhibition (CDK17; target engagement in cells; inhibitor; chemoproteomics; 20 mM): -12.4%
Cc1nccc(COC(=O)N2C[C@@H]3[C@@H](CNC(=O)c4ccc5[nH]nnc5c4)[C@@H]3C2)n1 — remaining binding (CDK17; cell-free assay; competition with immobilised ligand; 1 µM): 90%
COc1cccc2c(NCc3ccccc3)nc(-n3c(N)nc4ccccc43)nc12 — inhibition (CDK17; target engagement in cells; inhibitor; chemoproteomics; 20 mM): -40.2%
Cc1sc(C(=O)NC2COC2)cc1-n1cc(NC(=O)Nc2c(F)cccc2Cl)cn1 — remaining activity (CDK17 with cyclin Y; enzyme activity; inhibitor; 10 µM): 102%
Cn1c2c(Cl)c(Cl)ccc2c2cc[nH]c(=O)c21 — ΔTm (CDK17; thermal stability; DSF; 10 µM): -0.4 °C
CCCOc1ccc([C@H]2[C@H](C(=O)O)[C@@H](c3ccc4c(c3)OCO4)CN2CC(=O)Nc2c(CC)cccc2CC)cc1 — remaining binding (CDK17; cell-free assay; competition with immobilised ligand; 1 µM): 91%
Cn1c2c(Cl)c(Cl)ccc2c2cn[nH]c(=O)c21 — ΔTm (CDK17; thermal stability; DSF; 10 µM): 0.5 °C
Cc1ccc(C(=O)NCc2ccsc2)cc1C#Cc1cn(C(C)C)c2ncnc(N)c12 — activity vs control (CDK17 with cyclin Y; enzyme activity; inhibitor; 1 µM): 104%
O=C(N[C@H]1CCCCC/C=C\C2C[C@@]2(C(=O)O)NC(=O)[C@@H]2C[C@@H](Oc3ccncc3)CN2C1=O)OC1CCCC1 (stereo partly shown) — remaining binding (CDK17; binding; competition with immobilised ligand; 1 µM): 89%
Cn1c2c(c3ccc(Cl)c(Cl)c31)C(C#N)C(C)(C)NC2=O (stereo not shown) — ΔTm (CDK17; thermal stability; DSF; 10 µM): 1.1 °C
